The results in this text go back to ChEMBL document CHEMBL4033649, “Discovery of tetrahydrocarbazoles as dual pERK and pRb inhibitors” (Eur J Med Chem, 2017).

One test in a line: Inhibition of ERK phosphorylation in human MDA-MB-231 cells after 1 hr. Type of test: cell-based.
Conditions: not given
Summed up: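 MDA-MB-231 cells (25,000/well) grown 24 h, serum-starved 6 h, then exposed to compound 1 h (screen at 10 μM, n=3; dose-response for IC50). Cells fixed in 3.7% formaldehyde, permeabilized with 0.1% Triton X, immunostained with phospho-p44/p42 MAPK (T202/Y204) antibody plus anti-rabbit IgG secondary; TMB colour read by absorbance.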
As a reminder, the IC50 is the midpoint of a concentration-inhibition curve. A high value points to weaker potency in that assay. In the case of `Cc1ccc2[nH]c3c(c2c1)CCC(NC1CCC(C)C1)C3` (stereo unspecified) [listing 1 of 2 here], inhibition was half-maximal at 5.5 µM (IC50).
`c1ccc2c3c([nH]c2c1)C(NC1CCCC1)CCC3` (stereo unspecified) [listing 1 of 2 here] registered a half-inhibitory concentration (IC50) of 30 µM.

Staying with this test, now noted: Homo sapiens, MDA-MB-231, 1 h.
`O=C(NC1CCc2c([nH]c3ccccc23)C1)c1cccc(F)c1` (stereo unspecified) came in with an IC50 of 8.1 µM.
For the compound `c1ccc(CNC2CCc3c([nH]c4ccccc34)C2)cc1` (stereo unspecified), the IC50 was 6.11 µM.
Still for that read-out and setting: with `O=S(=O)(NC1CCc2c([nH]c3ccccc23)C1)c1cccnc1` (stereo unspecified) the figure was 69.9 µM; with `c1ccc2c3c([nH]c2c1)CC(NC1CCCCC1)CC3` (stereo unspecified), 7 µM; with `CC1CCC(NC2CCCc3c2[nH]c2ccccc32)C1` (stereo unspecified), 3 µM.
The compound `c1ccc2c3c([nH]c2c1)CC(NC1CCOCC1)CC3` (stereo unspecified) yielded an IC50 above 100 µM.
Turning to `Cc1ccc(CNC2CCc3c(n(C)c4ccccc34)C2)cc1` (stereo unspecified), the IC50 stood at 4.4 µM.
Turning to `CC1CCC(NC2CCCc3c2[nH]c2ccc([N+](=O)[O-])cc32)C1` (stereo unspecified), the IC50 was 5.52 µM.
In turn, `Cc1ccc(CNC2CCc3c([nH]c4ccc(C)cc34)C2)cc1` (stereo unspecified) had an IC50 of 4.6 µM.
For `Cc1ccc2[nH]c3c(c2c1)CCC(NCc1ccccc1)C3` (stereo unspecified), inhibition was half-maximal at 5.5 µM (IC50).
With `c1ccc2c3c([nH]c2c1)C(NC1CCCCC1)CCC3` (stereo unspecified), the midpoint of inhibition, the IC50, lay at 9 µM.
The compound `c1ccc2c3c([nH]c2c1)CC(NC1CCCC1)CC3` (stereo unspecified) gave an IC50 of 21 µM.
Take `O=S(=O)(NC1CCc2c([nH]c3ccccc23)C1)c1ccc(F)cc1` (stereo unspecified): half-maximal inhibition (IC50) required 7.5 µM.
`O=S(=O)(NC1CCCc2c1[nH]c1ccccc21)c1ccc(F)cc1` (stereo unspecified) yielded an IC50 above 100 µM.
`COc1cccc(C(=O)NC2CCc3c([nH]c4ccccc34)C2)c1` (stereo unspecified) showed an IC50 of 9 µM.
As for `Cc1ccc(CNC2CCc3c([nH]c4ccccc34)C2)cc1` (stereo unspecified), half-maximal inhibition (IC50) was put at 3.62 µM.
As to `O=C(NC1CCc2c([nH]c3ccccc23)C1)c1ccccc1F` (stereo unspecified), it took 29.7 µM to reach half-maximal inhibition (IC50).
Same read-out and setting: with `O=S(=O)(NC1CCCc2c1[nH]c1ccccc21)c1cccnc1` (stereo unspecified) the figure was above 100 µM; with `N#Cc1ccc(S(=O)(=O)NC2CCc3c([nH]c4ccccc34)C2)cc1` (stereo unspecified), 7 µM; with `CC1CCC(NC2CCc3c([nH]c4ccccc34)C2)C1` (stereo unspecified), above 30 µM.
In the case of `Cc1ccc2[nH]c3c(c2c1)CCC(NC1CCC(C)C1)C3` (stereo unspecified) [listing 2 of 2 here], the midpoint of inhibition, the IC50, lay at 6 µM.
Consider `c1ccc2c3c([nH]c2c1)C(NC1CCCC1)CCC3` (stereo unspecified) [listing 2 of 2 here], for which half-maximal inhibition (IC50) was put at 21 µM.
As for `N#Cc1ccc(S(=O)(=O)NC2CCCc3c2[nH]c2ccccc32)cc1` (stereo unspecified), the half-maximal inhibitory concentration (IC50) is above 100 µM.
`CNC(=O)c1cc(Oc2ccc(NC(=O)Nc3ccc(Cl)c(C(F)(F)F)c3)cc2)ccn1` [SORAFENIB] had an IC50 of 0.063 µM.
